“And” between values parts separate entries of the source, which are not always exact repeats. Equal entries are not always repeated. Square brackets hold non-standard residues; d marks the D form. Peptide text beside a SMILES is read from it. Orn(N5-OH,N5-Ac) = CC(=O)N(O)CCC[C@H](N)C(=O)O
Experiments:
FhuD-6H (Lmo1959) = FhuD-6H (Lmo1959) (Listeria monocytogenes, UniProt Q8Y5U6); test: Intrinsic Trp fluorescence quenching, ligand binding to purified 6H-FhuD
HupD-6H (Lmo2431) = HupD-6H (Lmo2431) (Listeria monocytogenes, UniProt Q8Y4K7); test: Intrinsic Trp fluorescence quenching, ligand binding to purified 6H-HupD
L. monocytogenes EGD-e [1] = test: Growth assay in BHI with 2,2'-bipyridyl; type: cell-based, Listeria monocytogenes
L. monocytogenes EGD-e [2] = test: [59Fe]-Hn binding to whole cells, EGD-e; parameters: species or system Listeria monocytogenes; details: strain EGD-e; for Kd: read-out: Binding Kd, MOPS-L, on ice
[3] = tested on: L. monocytogenes EGD-e Δhup (ΔhupDGC); test: [59Fe]-Hn uptake by cells, Δhup; type: cell-based, Listeria monocytogenes
L. monocytogenes EGD-e [4] = details: aqueous buffers; ref Jin et al., 2005; cited from earlier work
L. monocytogenes EGD-e [5] = test: [59Fe]-Hn uptake by cells, EGD-e; type: cell-based, Listeria monocytogenes; details: for Km: read-out: Transport Km; for Km / Transport Vmax: 37°C
[6] = biological target: listerial CM Fc transporter FhuDBGC; details: ref Jin et al., 2005, cited from earlier work
L. monocytogenes EGD-e [7] = test: Iron nutrition tests on BHI agar with bipyridyl, EGD-e; type: cell-based, Listeria monocytogenes; details: 50 uM Fc, EGD-e and all mutant strains
E. coli FhuA = details: ref Newton et al., 2010; cited from earlier work
[8] = tested on: L. monocytogenes EGD-e ΔsrtAB; test: [59Fe]-Hn binding to whole cells, ΔsrtAB; parameters: species or system Listeria monocytogenes; details: strain ΔsrtAB
Procedure, shortened: (§1)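 Bacteria were grown overnight in BHI at 37°C, then passaged twice (1%) in iron-deficient MOPS-L to OD600 0.6–0.8. Cells were exposed on ice for 1 min to [59Fe]-Hn (DMSO stock diluted in ice-cold MOPS-L). They were filtered (0.45 µm), washed with 50 mM Tris-HCl pH 9.0 plus 0.05% Tween-20, and gamma-counted. Filter-only counts were subtracted. Triplicates were fitted to a one-site-plus-background model for KD and capacity (pmol/10^9 cells).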

[9] = tested on: L. monocytogenes EGD-e ΔsrtA; test: [59Fe]-Hn uptake by cells, ΔsrtA; type: cell-based, Listeria monocytogenes; details: strain ΔsrtA
Procedure, shortened: (§2)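 Cultures from overnight BHI (37°C) were passaged 1% into MOPS-L to stationary phase, then again to OD600 0.8–1. Cells were added to 37°C MOPS containing varying [59Fe]-Hn, filtered at 5 s and 1 min, washed with ice-cold 50 mM Tris, 0.05% Tween-20, pH 9, and gamma-counted. The 5 s counts were subtracted from 1 min counts to give rate. Triplicates were fitted to enzyme kinetics for KM and Vmax.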

[10] = tested on: L. monocytogenes EGD-e ΔsrtB; test: [59Fe]-Hn binding to whole cells, ΔsrtB; parameters: species or system Listeria monocytogenes
[11] = tested on: L. monocytogenes EGD-e Δlmo2185 (Δhbp2); test: [59Fe]-Hn binding to whole cells, Δlmo2185; parameters: species or system Listeria monocytogenes
[12] = tested on: L. monocytogenes EGD-e ΔsrtA; test: [59Fe]-Hn binding to whole cells, ΔsrtA; parameters: species or system Listeria monocytogenes; details: strain ΔsrtA
Procedure, shortened: as §1

[13] = tested on: L. monocytogenes EGD-e ΔsrtAB; test: [59Fe]-Hn uptake by cells, ΔsrtAB; type: cell-based, Listeria monocytogenes; details: strain ΔsrtAB
Procedure, shortened: as §2

Lmo2185 (Hbp2) = biological target: T1, Lmo2185 (Hbp2) (Listeria monocytogenes serovar 1/2a, UniProt Q7AP54); test: Equilibrium [59Fe]-Hn filter binding to purified Lmo2185
T1 sequence (Q7AP54 29-569): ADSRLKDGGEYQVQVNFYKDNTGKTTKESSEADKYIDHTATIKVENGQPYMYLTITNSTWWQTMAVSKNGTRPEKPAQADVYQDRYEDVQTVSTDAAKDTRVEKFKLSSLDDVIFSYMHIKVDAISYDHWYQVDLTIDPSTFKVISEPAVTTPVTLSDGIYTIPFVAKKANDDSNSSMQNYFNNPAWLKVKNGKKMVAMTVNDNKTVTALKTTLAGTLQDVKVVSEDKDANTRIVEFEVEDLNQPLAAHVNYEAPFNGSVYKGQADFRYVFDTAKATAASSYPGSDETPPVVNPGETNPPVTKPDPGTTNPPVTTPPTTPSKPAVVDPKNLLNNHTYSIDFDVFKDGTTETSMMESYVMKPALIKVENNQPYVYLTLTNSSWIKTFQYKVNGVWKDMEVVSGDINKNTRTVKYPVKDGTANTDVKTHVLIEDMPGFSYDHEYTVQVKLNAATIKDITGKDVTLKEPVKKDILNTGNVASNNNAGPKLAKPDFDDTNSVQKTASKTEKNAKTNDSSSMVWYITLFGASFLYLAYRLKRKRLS
Procedure, shortened: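 His-tagged Hbp2 expressed in E. coli BL21 (1 mM IPTG), purified on Co-NTA and Sephacryl S-100, stripped of Hn by boiling in 0.5% SDS and acetone precipitation, then renatured in TBS pH 8.0. Protein at 30.6 pmol/mL, refolded 1 h at RT, mixed with [59Fe]-Hn (DMSO) for 30 min on ice. Filtered on cellulose acetate and gamma-counted. Triplicates, protein-free background subtracted, KD from bound-vs-total fit.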

[14] = tested on: L. monocytogenes EGD-e ΔsrtB; test: [59Fe]-Hn uptake by cells, ΔsrtB; type: cell-based, Listeria monocytogenes; details: strain ΔsrtB
Procedure, shortened: as §2

[15] = tested on: L. monocytogenes EGD-e Δhup (ΔhupDGC); test: [59Fe]-Hn binding to whole cells, Δhup; parameters: species or system Listeria monocytogenes

C=CC1=C(C)c2cc3[nH]c(cc4nc(cc5[nH]c(cc1n2)c(C)c5CCC(=O)O)C(CCC(=O)O)=C4C)c(C)c3C=C [PPIX, protoporphyrin IX]
Kd (FhuD-6H (Lmo1959); Binding Kd FhuD-6H, intrinsic fluorescence quenching, 3–5 trials, Kd ± SD): 276 ± 32 nM
Kd (FhuD-6H (Lmo1959); KD for 6H-FhuD, fluorescence spectroscopy): 300 nM
Kd (HupD-6H (Lmo2431)): 1150 nM
fold lower affinity for LmoHupD than Hn (HupD-6H (Lmo2431); relative to Hn): 40 fold

C=CC1=C(C)c2cc3[nH]c(cc4nc(cc5[nH]c(cc1n2)c(C)c5C=C)C(C)=C4CCC(=O)O)c(CCC(=O)O)c3C.[Fe+3] [Hn, haemin]
effect on growth in BHI containing 1 mM BP (L. monocytogenes EGD-e [1]; 0.2 mM Hn added (printed), EGD-e): returned to its original growth rate
Kd (L. monocytogenes EGD-e [2]): ~1 nM
fold higher affinity of 6H-HupD than the most avid LmoFhuD binding interaction (HupD-6H (Lmo2431); relative to FhuD-FxB): 5 fold
Transport Vmax ([3]; strain Δhup): 7 pMol/10^9cells/min
fold lower uptake rate than wild type ([3]; ΔhupDBGC strain vs EGD-e): 3 fold
concentration that stimulated growth in previous study (L. monocytogenes EGD-e [4]): 200 µM
Km (L. monocytogenes EGD-e [5]; strain EGD-e): 1 nM and ~1 nM
Transport Vmax (L. monocytogenes EGD-e [5]; strain EGD-e): 23 pMol/10^9cells/min

c1ccc(-c2ccccn2)nc1 [BP, 2, 2’-bipyridyl]
effect on growth in BHI (L. monocytogenes EGD-e [1]; 1 mM BP, wild type and mutant derivatives): inhibited growth

CC(=O)N(O)CCC[C@@H]1NC(=O)CNC(=O)CNC(=O)CNC(=O)[C@H](CCCN(O)C(C)=O)NC(=O)[C@H](CCCN(O)C(C)=O)NC1=O.[Fe+3] [Fc, ferrichrome] (cyclo(GGG[Orn(N5-OH,N5-Ac)][Orn(N5-OH,N5-Ac)][Orn(N5-OH,N5-Ac)]))
Kd ([6]; read-out: KD, listerial Fc acquisition, KD ≈ KM): ~1 nM
Km ([6]; read-out: KM, listerial Fc transport, KD ≈ KM): ~1 nM
Vmax of Fc transport, FhuDBGC [6]: 22 pMol/10^9 cells/min
utilization as iron source in nutrition test (L. monocytogenes EGD-e [7]): normally utilized
Vmax of Fc transport, E. coli FhuA (E. coli FhuA): 45 pMol/10^9 cells/min

C=CC1=C(C)c2cc3[n-]c(cc4nc(cc5[n-]c(cc1n2)c(C)c5CCC(=O)O)C(CCC(=O)O)=C4C)c(C)c3C=C.[59Fe+3] [[^59Fe]-Hn]
Kd ([8]; read-out: Binding Kd): 5.1 ± 3 nM
Binding Cap. [8]: 9 pMol/10^9cells and 9 ± 1.5 pMol/10^9cells
Km ([9]; read-out: Transport Km): 1.4 ± 0.2 nM
Transport Vmax [9]: 23.1 ± 0.6 pMol/10^9cells/min
Kd (L. monocytogenes EGD-e [2]): 2 nM and 2.4 nM
Binding Cap. (L. monocytogenes EGD-e [2]): 130 pMol/10^9cells and 129.5 ± 5.6 pMol/10^9cells
Km ([3]; read-out: Transport Km, strain Δhup): 1.1 ± 0.2 nM
Transport Vmax ([3]; strain Δhup): 7.5 pMol/10^9cells/min and 7.5 ± 0.3 pMol/10^9cells/min
Vmax as percent of the wild type rate ([3]; ΔhupDGC vs EGD-e): 27%
Kd ([10]; read-out: Binding Kd, strain ΔsrtB): 9.9 ± 1.3 nM
Binding Cap. ([10]; strain ΔsrtB): 19 pMol/10^9cells and 18.7 ± 0.9 pMol/10^9cells
decrease of binding capacity ([10]; ΔsrtB vs EGD-e, nanomolar range): 80%
Kd ([11]; read-out: Binding Kd, strain Δlmo2185 (Δhbp2)): 11.4 ± 2.6 nM
Binding Cap. ([11]; strain Δlmo2185 (Δhbp2)): 30.1 ± 2.9 pMol/10^9cells
decrease of binding capacity ([11]; Δhbp2 vs EGD-e, nanomolar range): 80%
Kd ([12]; read-out: Binding Kd): 2.3 ± 0.16 nM
Binding Cap. [12]: 130 pMol/10^9cells and 129 ± 1.9 pMol/10^9cells
Km ([13]; read-out: Transport Km): 15.1 ± 6.4 nM
Transport Vmax [13]: 5.6 ±1.3 pMol/10^9cells/min
Km (L. monocytogenes EGD-e [5]; strain EGD-e): 1.2 ± 0.2 nM
Hup-dependent transport rate Vmax (L. monocytogenes EGD-e [5]; residual accumulation in Δhup subtracted from wild-type, estimate): 14 pMol/10^9 cells/min
Vmax of uptake (text, unit without /min) (L. monocytogenes EGD-e [5]; strain EGD-e): 23 pMol/10^9 cells
Transport Vmax (L. monocytogenes EGD-e [5]; strain EGD-e): 22.2 ± 0.9 pMol/10^9cells/min
Kd (Lmo2185 (Hbp2)): 12 nM
Km ([14]; read-out: Transport Km): 7.1 ± 7.5 nM
Transport Vmax [14]: 3.5 ± 1.6 pMol/10^9cells/min
Kd ([15]; read-out: Binding Kd, strain Δhup): 2.5 ± 0.45 nM
Binding Cap. ([15]; strain Δhup): 105 pMol/10^9cells and 105 ± 4.2 pMol/10^9cells
decrease of binding capacity ([15]; Δhup vs EGD-e): ~ 20% and 20%
